ChEMBL document CHEMBL4130546, “Structures of the Largest Amphidinol Homologues from the Dinoflagellate Amphidinium carterae and Structure-Activity Relationships” (J Nat Prod, 2017)
pEC50: −log10 of the molar value.

Tests used:
[1] = test system: Erythrocyte; assay: Hemolytic activity in human erythrocytes after 18 hrs by colorimetric method; type: ADME, cell-based
Method in brief: (§1)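 Human RBCs washed in PBS (pH 7.4) by centrifugation and diluted to a 1% suspension (~1.7 × 10^7 cells/mL). 190 μL suspension mixed with 10 μL sample (up to 80 μM) or PBS; water-lysed RBCs served as 100%. Incubated at 37 °C for 18 h, centrifuged, supernatant absorbance read at 450 nm. % hemolysis and EC50 taken from dose-response curves.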

[2] = test system: Aspergillus niger; assay: Antifungal activity against Aspergillus niger NBRC 31032 after 2 days by paper disk method; type: functional
Method in brief: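 A. niger grown 2 days at 25 °C in glucose/peptone broth, spread on agar of the same medium (1.5% agar). Samples in MeOH spotted on 8 mm paper disks, up to 60 μg/disk; after 2 days at 25 °C the inhibition zone was measured and minimum effective concentration recorded.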

[3] = test system: Lipid bilayer; assay: Membrane disrupting activity in large unilamellar vesicles assessed as calcein AM dye leakage at 10 uM by fluorescence assay relative to control; type: physicochemical
Method in brief: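 Calcein-loaded POPC or POPC/cholesterol (9:1 mol ratio) LUVs, with excess dye removed by Sepharose 4B gel filtration in Tris-HCl pH 7.5 containing 1 mM EDTA and 150 mM NaCl. Lipid at 27 μM in PBS. Fluorescence (ex 490/em 517 nm) read before and after adding compound. Triton X-100 was then added to define 100% leakage.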

[4] = test system: Lipid bilayer; assay: Membrane disrupting activity in POPC/cholesterol large unilamellar vesicles assessed as calcein AM dye leakage at 80 uM by fluorescence assay relative to control; type: physicochemical
Method in brief: (§2)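 Calcein-loaded LUVs of POPC or POPC/Chol (9:1 mol) freed of external dye on Sepharose 4B in Tris-HCl pH 7.5, EDTA, NaCl. Vesicles diluted in PBS to 27 μM lipid and fluorescence read (ex 490/em 517 nm). Sample added and fluorescence re-read, then Triton X-100 added to give 100% leakage.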

[5] = test system: Lipid bilayer; assay: Membrane disrupting activity in POPC large unilamellar vesicles assessed as calcein AM dye leakage at 80 uM by fluorescence assay relative to control; type: physicochemical; method in brief: as §2
[6] = test system: Lipid bilayer; assay: Membrane disrupting activity in POPC/cholesterol large unilamellar vesicles assessed as calcein AM dye leakage at 20 uM by fluorescence assay relative to control; type: physicochemical; method in brief: as §2
[7] = test system: Lipid bilayer; assay: Membrane disrupting activity in POPC large unilamellar vesicles assessed as calcein AM dye leakage at 20 uM by fluorescence assay relative to control; type: physicochemical; method in brief: as §2
[8] = Hemolytic activity in human erythrocytes at 20 uM after 18 hrs by colorimetric method; type: ADME, cell-based, Erythrocyte; settings: read-out: Activity; method in brief: as §1

Activity [4]	Activity [5]	Activity [6]	Activity [7]	SMILES	pEC50 [1]	MEC [2]	Activity [3]	hemolysis at 18 h, 20 µM [8]
				C=CCC/C=C/C=C/C=C/CC/C=C/C(O)C(O)C1OC(C(O)C(O)C(=C)CCC(O)C2CC(O)C(O)C(C(O)C(O)/C=C(\C)CCC(O)CC(O)C(O)C(C)CC(O)C(O)CCCC(O)CCCC(O)CCCC(O)/C=C/CC(O)/C=C/CC(O)CO)O2)CC(O)C1O (stereo not given)	5.54	6 µg		
				C=C/C=C/CC/C=C/C=C/C=C/CC/C=C/[C@H](O)[C@H](O)[C@@H]1O[C@@H]([C@H](O)[C@H](O)C(=C)CC[C@@H](O)[C@H]2C[C@@H](O)[C@@H](O)[C@H]([C@@H](O)[C@H](O)/C=C(\C)CC[C@H](O)C[C@H](O)[C@H](O)[C@@H](C)C[C@H](O)[C@@H](O)CCCCC[C@@H](O)CCC[C@@H](O)/C=C/C[C@@H](O)/C=C/C[C@@H](O)CO)O2)C[C@@H](O)[C@H]1O			100%	
20%	20%	< 50%	< 50%	C=CCC/C=C/C=C/C=C/CC/C=C/C(O)C(O)[C@@H]1O[C@@H](C(O)C(O)C(=C)CCC(O)[C@H]2C[C@@H](O)[C@@H](O)[C@H](C(O)C(O)/C=C(\C)CCC(O)CC(O)C(O)C(C)CC(O)CC(C)/C=C(\C)CC(O)CC(C)CCC(O)CC(O)C(O)C(C)CC(O)CC(O)C(O)C(C)C(O)CCCC(O)CCCC(O)CCCC(O)/C=C/CC(O)/C=C/CO)O2)C[C@@H](O)[C@H]1O (stereo not given in full)	< 5.00	>15 µg		
				C=CCC/C=C/C=C/C=C/CC/C=C/C(O)C(O)C1OC(C(O)C(O)C(=C)CCC(O)C2CC(O)C(O)C(C(O)C(O)/C=C(\C)CCC(O)CC(O)C(O)C(C)CC(O)CC(C)/C=C(\C)CC(O)CC(C)CC(O)C3CC(O)C(O)C(CC(O)CC(O)CO)O3)O2)CC(O)C1O (stereo not given)	5.77	6 µg		
20%	20%	< 50%	< 50%	C=CCC/C=C/C=C/C=C/CC/C=C/C(O)C(O)[C@@H]1O[C@@H](C(O)C(O)C(=C)CCC(O)[C@H]2C[C@@H](O)[C@@H](O)[C@H](C(O)C(O)/C=C(\C)CCC(O)CC(O)C(O)C(C)CC(O)CC(C)/C=C(\C)CC(O)CC(C)CCC(O)CC(O)C(O)C(C)C(O)CCCC(O)CCCC(O)CCCC(O)/C=C/CC(O)/C=C/CO)O2)C[C@@H](O)[C@H]1O (stereo not given in full)	5.52 to 6.00	>15 µg		< 100%
				C=CCC/C=C/C=C/C=C/CC/C=C/C(O)C(O)C1OC(C(O)C(O)C(=C)CCC(O)C2CC(O)C(O)C(C(O)C(O)/C=C(\C)CCC(O)CC(O)C(O)C(C)CC(O)C(O)CC(C)CC/C=C/CC(O)CO)O2)CC(O)C1O (stereo not given)	5.92	8 µg		
